# Assays:
# [1] = test system: Mycobacterium tuberculosis; assay: Antimycobacterial activity against Mycobacterium tuberculosis H37Rv ATCC 27294 after 7 days by MABA method; type: functional; details: H37Rv ATCC 27294, 168 h
# Summary of the method: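 Two-fold serial dilutions in Middlebrook 7H9GC medium, final 50 to 0.78 µg/mL (DMSO stocks), inoculum 2 × 10^5 CFU/mL. Incubated at 37 °C for 7 days, then 10% Tween 80 and Alamar Blue added and incubated 24 h at 37 °C. Blue read as no growth, pink as growth. MIC is the lowest concentration preventing the blue-to-pink change. Isoniazid and rifampin served as positive controls.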
# [2] = Cytotoxicity against mouse RAW264.7 cells assessed as inhibition of cell growth at 50 ug/mL after 72 hrs by MTT assay; type: cell-based; details: read-out: GI
# Summary of the method: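 RAW 264.7 mouse macrophage line treated at 50 µg/mL for 72 h. Viability was scored by cellular reduction of MTT to a formazan product in a non-radioactive cell proliferation assay.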
# RAW264.7 = assay: Cytotoxicity against mouse RAW264.7 cells assessed as inhibition of cell growth after 72 hrs by MTT assay; type: cell-based; details: RAW264.7, 72 h
# Summary of the method: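 Mouse macrophage RAW 264.7 cells exposed to compound for 72 h. Viability was read as cellular conversion of MTT to formazan using a non-radioactive cell proliferation kit, and IC50 was taken from this.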
# [3] = Selectivity index, ratio of IC50 for mouse RAW264.7 cells to MIC for Mycobacterium tuberculosis H37Rv ATCC 27294; type: toxicity; details: read-out: Selectivity Index
# [4] = test system: Mycobacterium tuberculosis; assay: Antimycobacterial activity against Mycobacterium tuberculosis H37Rv ATCC 27294 assessed as inhibition of cell growth at 6.25 ug/mL after 7 days by MABA method; type: functional; details: H37Rv ATCC 27294, 168 h, read-out: GI
# [5] = test system: Mycobacterium tuberculosis; assay: Antimycobacterial activity against Mycobacterium tuberculosis H37Rv ATCC 27294 assessed as inhibition of cell growth at 3.125 ug/mL after 7 days by MABA method; type: functional; details: H37Rv ATCC 27294, 168 h, read-out: GI
Structure (SMILES),MIC [1] [µg/mL],further results
O=S(=O)(c1ccc(Br)cc1)N1CCN(c2noc3c(Cl)cccc23)CC1,25,
O=S(=O)(c1ccccc1)N1CCN(c2noc3cccc(Cl)c23)CC1,25,
O=[N+]([O-])c1ccc(S(=O)(=O)N2CCN(c3noc4c(Cl)cccc34)CC2)cc1,50,
O=S(=O)(c1ccc(Br)cc1)N1CCN(c2noc3cc(Cl)ccc23)CC1,> 50,
Cc1ccc(S(=O)(=O)N2CCN(c3noc4cccc(Cl)c34)CC2)cc1,6.25,"inhibition at 72 h, 50 ug/mL [2]: 21.6%; IC50 (RAW264.7): 116 µg/mL; selectivity ratio [3]: 18.5; inhibition of growth at 6.25 µg/mL [4]: 99%"
O=S(=O)(c1ccc(OC(F)(F)F)cc1)N1CCN(c2noc3ccccc23)CC1,> 50,
Cc1ccc(S(=O)(=O)N2CCN(c3noc4ccccc34)CC2)cc1,50,
O=S(=O)(c1ccc(OC(F)(F)F)cc1)N1CCN(c2noc3cccc(Cl)c23)CC1,12.5,"inhibition at 72 h, 50 ug/mL [2]: 42.2%; IC50 (RAW264.7): 59.3 µg/mL; selectivity ratio [3]: 4.74"
O=S(=O)(c1ccccc1)N1CCN(c2noc3ccccc23)CC1,3.12,"inhibition at 72 h, 50 ug/mL [2]: 5.82%; IC50 (RAW264.7): 430 µg/mL; selectivity ratio [3]: 137; inhibition of growth at 3.125 µg/mL [5]: 99%"
CS(=O)(=O)N1CCN(c2noc3ccccc23)CC1,12.5,"inhibition at 72 h, 50 ug/mL [2]: 28.4%; IC50 (RAW264.7): 88 µg/mL; selectivity ratio [3]: 7.03"
O=S(=O)(c1ccc(Br)cc1)N1CCN(c2noc3ccccc23)CC1,50,
O=[N+]([O-])c1ccc(S(=O)(=O)N2CCN(c3noc4cccc(Cl)c34)CC2)cc1,50,
O=S(=O)(c1ccc(OC(F)(F)F)cc1)N1CCN(c2noc3c(Cl)cccc23)CC1,> 50,
Clc1cccc2c(N3CCNCC3)noc12,25,
CS(=O)(=O)N1CCN(c2noc3cccc(Cl)c23)CC1,> 50,
O=S(=O)(c1ccccc1)N1CCN(c2noc3c(Cl)cccc23)CC1,25,
O=[N+]([O-])c1ccc(S(=O)(=O)N2CCN(c3noc4ccccc34)CC2)cc1,> 50,
Cc1ccc(S(=O)(=O)N2CCN(c3noc4cc(Cl)ccc34)CC2)cc1,> 50,
NNC(=O)c1ccncc1 [ISONIAZID],0.36,
Cc1ccc(S(=O)(=O)N2CCN(c3noc4c(Cl)cccc34)CC2)cc1,> 50,
CO[C@H]1/C=C/O[C@@]2(C)Oc3c(C)c(O)c4c(O)c(c(/C=N/N5CCN(C)CC5)c(O)c4c3C2=O)NC(=O)/C(C)=C\C=C\[C@H](C)[C@H](O)[C@@H](C)[C@@H](O)[C@@H](C)[C@H](OC(C)=O)[C@@H]1C [RIFAMPIN],1,
Clc1cccc2onc(N3CCNCC3)c12,25,
c1ccc2c(N3CCNCC3)noc2c1,6.25,"inhibition at 72 h, 50 ug/mL [2]: 36.8%; IC50 (RAW264.7): 67.9 µg/mL; selectivity ratio [3]: 10.8"
O=S(=O)(c1ccc(Br)cc1)N1CCN(c2noc3cccc(Cl)c23)CC1,50,
O=[N+]([O-])c1ccc(S(=O)(=O)N2CCN(c3noc4cc(Cl)ccc34)CC2)cc1,25,
CS(=O)(=O)N1CCN(c2noc3c(Cl)cccc23)CC1,25,
Clc1ccc2c(N3CCNCC3)noc2c1,12.5,"inhibition at 72 h, 50 ug/mL [2]: 24.1%; IC50 (RAW264.7): 104 µg/mL; selectivity ratio [3]: 8.29"
CS(=O)(=O)N1CCN(c2noc3cc(Cl)ccc23)CC1,> 50,
O=S(=O)(c1ccccc1)N1CCN(c2noc3cc(Cl)ccc23)CC1,25,
O=S(=O)(c1ccc(OC(F)(F)F)cc1)N1CCN(c2noc3cc(Cl)ccc23)CC1,12.5,"inhibition at 72 h, 50 ug/mL [2]: 18.1%; IC50 (RAW264.7): 138 µg/mL; selectivity ratio [3]: 11"

# Reference: ChEMBL document CHEMBL3352557, “Design, synthesis and antimycobacterial activity of various 3-(4-(substitutedsulfonyl)piperazin-1-yl)benzo[d]isoxazole derivatives” (Eur J Med Chem, 2014)
